PMC7063993 (ACS chemical neuroscience, 2019)

How the values were obtained:
[1] = Relative lipophilicity estimated by reverse phase HPLC retention times; type: physicochemical
[2] = Uptake into isolated intact MN9D cell mitochondria; design: species or system mouse; conditions: 50 μM, 45 min
[3] = system: MN9D cell mitochondrial membrane potential; assay: Mitochondrial membrane potential; type: cell-based, mouse; conditions: 500 μM, 1 h of incubation, TMRM
Outline: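 MN9D cells on glass-bottomed plates loaded with 50 nM TMRM in KRB-HEPES for 45 min in the dark. Fluorescence (Ex/Em 543/573 nm) recorded from 15–20 ROIs every 5 s for 3 min as baseline. Test compound then added and recording continued every 15 s for 1 h. Background subtracted and ROI averages taken as membrane potential.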

[4] = system: HepG2 cells; assay: Intracellular ROS levels by DCFH-DA in HepG2 cells; type: cell-based, Human; conditions: 1 h
Outline: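 Cells in 12-well plates loaded with 10 μM DCFH-DA in KRB-HEPES for 1 h, then washed with ice-cold buffer. Exposed to test compound in the same buffer for 1 h at 37 °C. Harvested and lysed in 0.1 M Tris (pH 7.5) with 1% Triton X-100, then cleared by centrifugation. DCF fluorescence read at Ex/Em 488/524 nm and normalized to protein content.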

[5] = system: MN9D cells; assay: Intracellular ROS levels by DCFH-DA in MN9D cells; type: cell-based, mouse
[6] = system: MN9D cells; assay: Cellular uptake into MN9D cells; type: cell-based, mouse; conditions: for Concentration dependence of MN9D cell uptake: up to 100 μM (0-100 μM for 45 min for [3], [4], [5])
Outline: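 MN9D cells seeded at 0.25 x 10⁶ cells/well and grown 2–3 days to 70–80% confluency. Test compound in warm KRB-HEPES (pH 7.4) at 37 °C: 50 μM for 0–60 min (time course) or varying concentrations for 45 min. Cells washed in ice-cold buffer and pellets extracted with 0.1 M HClO₄. C18 reversed-phase HPLC-UV quantified against standard curves. Normalized to Bradford protein, time-zero readings subtracted.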

[7] = system: dopaminergic SH-SH5Y cells; assay: MTT cell viability assay, SH-SY5Y cell toxicity; type: cell-based; conditions: read-out: IC50 (SH-SH5Y cell toxicity)
Outline: (§1)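 Cells grown in 96-well plates to ~70–80% confluence. Medium replaced with DMEM containing test compound at varying concentrations, 18 h (12 h in one series) at 37 °C. MTT added for 2 h at 37 °C. Formazan dissolved in 50% DMF/20% SDS for 12 h at 37 °C and read as A570 minus A650. Viability expressed as % of untreated controls.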

[8] = system: HepG2 cells; assay: MTT cell viability assay, HepG2 cell toxicity; type: cell-based, Human; conditions: same conditions/concentrations as MN9D experiments
Outline: as §1

[9] = system: MN9D cells; assay: Chromatin condensation test for apoptosis; type: cell-based, mouse; conditions: 200 μM [1], 12 h, 300 nM DAPI
Outline: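 MN9D cells on glass-bottomed plates exposed to test compound for 12 h. Nuclear DAPI fluorescence (Ex/Em 358/461 nm) from chromatin condensation observed by fluorescence microscopy. Controls handled the same way without toxin.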

[10] = system: dopaminergic MN9D cells; assay: MTT cell viability assay, MN9D cell toxicity; type: cell-based, mouse; conditions: Asc pre-treatment 30 min, 8 μM [3] or 40 μM [1], 18 h
Outline: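 MN9D cells in 96-well plates pretreated with ascorbate (0–500 μM) for 30 min at 37 °C. Then exposed to a fixed concentration of test compound with the same ascorbate level for 18 h at 37 °C. Read by MTT (A570 − A650) as % of controls. Parallel toxin-free wells at each ascorbate level subtracted to correct for MTT reduction by ascorbate.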

[11] = system: rat brain mitochondrial complex I; assay: Mitochondrial complex I; type: biochemical

Compound	RT (relative lipophilicity, reverse phase HPLC retention time) [1]	Uptake into isolated intact MN9D mitochondria [2]	Depolarization of MN9D cell mitochondrial membrane potential [3]	Effect on intracellular ROS levels in HepG2 cells [4]	Concentration dependence of MN9D cell uptake [6]	further results
4-(4′-methoxyphenyl-1-[2-(4-fluorophenyl)-propyl]pyridinium bromide [[5]]	6.97 min	accumulate efficiently in intact mitochondria with comparable efficiency	very weakly	did not increase	concentration dependent and non-saturable	Effect on intracellular ROS levels in MN9D cells ([5]; MN9D cells, up to 100 μM, 1 h, DCFH-DA): did not significantly increase
CC(=C[n+]1ccc(-c2ccccc2)cc1)c1ccccc1 [[1], N-(2-phenyl-1-propene)-4-phenyl-pyridinium]	6.33 min	–	–	–	non-saturable	IC50 [7]: ~50 µM; Toxicity to HepG2 cells [8]: not significantly toxic; Time course of MN9D cell uptake ([6]; 50 μM, up to 1 h, 37°C): linear; Chromatin condensation (nuclear DAPI fluorescence) in MN9D cell death [9]: associated with chromatin condensation
O=C1O[C@H]([C@@H](O)CO)C(O)=C1O [Asc, ascorbate, reference compound]	–	–	–	–	–	Effect on [1] and [3]-mediated MN9D cell death [10]: protects; Effect on [1]-mediated ROS production in MN9D cells ([5]; Asc 0-2 mM pre-incubation 1 h, then 200 μM [1] for 5 h): effectively reduces
4-(4′-methoxyphenyl-1-[2-(4-chlorophenyl)-propyl] pyridinium bromide [[3]]	8.39 min	accumulate efficiently in intact mitochondria with comparable efficiency	drastically	did not increase	concentration dependent and non-saturable	Increase of intracellular ROS level from the baseline levels ([5]; MN9D cells, 100 μM, 1 h, DCFH-DA): 2.5–3.0 fold
C=C(C)[C@H]1Cc2c(ccc3c2O[C@@H]2COc4cc(OC)c(OC)cc4[C@@H]2C3=O)O1 [rotenone]	–	–	–	–	–	Inhibition of ubiquinone dependent NADH oxidation activity of complex I ([11]; 10 μM, positive control, compared to control): more than 85%
C[n+]1ccc(-c2ccccc2)cc1 [MPP^+, 1-methyl-4-phenylpyridinium]	–	–	–	–	–	Relative percent inhibition of complex I ([11]; 100 μM, rat brain mitochondrial membranes): 12.5%
